Test results published in ChEMBL document CHEMBL4033754, “Antiobesity Effect of a Short-Length Peptide YY Analogue after Continuous Administration in Mice” (ACS Med Chem Lett, 2017).
The source made the active and inactive calls. The rule behind the calls is not given here. Where a SMILES comes first, the peptide text is derived from it. [ ]: non-standard residue; d: D form. The star is where a group is joined. ξ: configuration not given here. ξCha = NC(CC1CCCCC1)C(=O)O; Aib = CC(C)(N)C(=O)O; Bz = O=C(c1ccccc1)*

Columns and labels:
[1] = Mean residence time in C57BL/6J mouse at 1 mg/kg, iv after 24 hrs by LC-MS/MS analysis; assay type: ADME, organism-based; details: in vivo
Outline: (§1)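 Single 1 mg/kg dose, intravenous or subcutaneous, to C57BL/6J mice. Blood sampled at 5, 10, 15, 30 min and 1, 3, 6, 8, 24 h post-dose. Plasma peptide quantified by LC/MS/MS. Parameters derived from the mean (n = 3) plasma concentration–time profile.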

Mus musculus [2] = assay: Mean absorption time in C57BL/6J mouse at 1 mg/kg through subcutaneous administration after 24 hrs by LC-MS/MS analysis; assay type: ADME, organism-based; details: in vivo, sc; outline: as §1
[3] = Plasma concentration in C57BL/6J mouse at 1 mg/kg, iv after 5 mins by LC-MS/MS analysis; assay type: ADME, organism-based; outline: as §1
Mus musculus [4] = assay: AUC (0 to 24 hrs) in C57BL/6J mouse at 1 mg/kg, iv by LC-MS/MS analysis; assay type: ADME, organism-based; set-up: dose 1 mg/kg, time < 24 hr, route intravenous; details: in vivo; outline: as §1
[5] = Volume of distribution at steady state in C57BL/6J mouse at 1 mg/kg, iv after 24 hrs by LC-MS/MS analysis; assay type: ADME, organism-based; details: in vivo, read-out: Vdss; outline: as §1
Mus musculus [6] = assay: Total clearance in C57BL/6J mouse at 1 mg/kg, iv after 24 hrs by LC-MS/MS analysis; assay type: ADME, organism-based; details: in vivo; outline: as §1
[7] = Cmax in C57BL/6J mouse at 1 mg/kg through subcutaneous administration after 24 hrs by LC-MS/MS analysis; assay type: ADME, organism-based; set-up: dose 1 mg/kg, route subcutaneous; details: in vivo, sc; outline: as §1
[8] = Tmax in C57BL/6J mouse at 1 mg/kg through subcutaneous administration after 24 hrs by LC-MS/MS analysis; assay type: ADME, organism-based; details: in vivo, sc; outline: as §1
[9] = AUC (0 to 24 hrs) in C57BL/6J mouse at 1 mg/kg through subcutaneous administration after 24 hrs by LC-MS/MS analysis; assay type: ADME, organism-based; set-up: time < 24 hr, dose 1 mg/kg, route subcutaneous; details: in vivo, sc; outline: as §1
[10] = Mean residence time in C57BL/6J mouse at 1 mg/kg through subcutaneous administration after 24 hrs by LC-MS/MS analysis; assay type: ADME, organism-based; details: in vivo, sc; outline: as §1
Mus musculus [11] = assay: Antiobesity activity in diet-induced obese C57BL/6J mouse model assessed as reduction in body weight at 1 mg/kg administered via subcutaneous osmotic pumps for 6 to 7 days relative to control; assay type: functional; set-up: scale not given: the % may be the effect or the level left
Outline: (§2)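 Male C57BL/6J DIO mice received peptides at 1 mg/(kg·day) by continuous subcutaneous osmotic pump for 6–7 days (n = 6 per group). Body weight reduction expressed as a percentage versus vehicle.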

Mus musculus [12] = assay: Antiobesity activity in diet-induced obese C57BL/6J mouse assessed as reduction in body weight at 1 mg/kg administered via subcutaneous osmotic pumps for 7 days relative to control; assay type: functional; set-up: scale not given: the % may be the effect or the level left; outline: as §2
Mus musculus [13] = assay: Anorectic activity in lean mouse assessed as inhibition of food intake at 300 nmol/kg through bolus subcutaneous administration relative to control; assay type: functional; details: sc
Mus musculus [14] = assay: Antiobesity activity in lean C57BL/6J mouse assessed as inhibition of food intake at 1 mg/kg administered via subcutaneous osmotic pumps for 3 continuous days relative to control; details: sc
Mus musculus [15] = assay: Antiobesity activity in lean C57BL/6J mouse assessed as inhibition of food intake at 0.3 mg/kg administered via subcutaneous osmotic pumps for 3 continuous days relative to control; details: sc
[16] = Bioavailability in C57BL/6J mouse at 1 mg/kg through subcutaneous administration after 24 hrs by LC-MS/MS analysis; assay type: ADME, organism-based; details: in vivo, sc; outline: as §1
[17] = molecular target: T1, Neuropeptide Y receptor type 2 (Homo sapiens, UniProt P49146); assay: Displacement of [125I]-PYY from human Y2R expressed in CHO cell membranes after 60 mins by liquid scintillation method
T1 sequence (P49146 whole entry): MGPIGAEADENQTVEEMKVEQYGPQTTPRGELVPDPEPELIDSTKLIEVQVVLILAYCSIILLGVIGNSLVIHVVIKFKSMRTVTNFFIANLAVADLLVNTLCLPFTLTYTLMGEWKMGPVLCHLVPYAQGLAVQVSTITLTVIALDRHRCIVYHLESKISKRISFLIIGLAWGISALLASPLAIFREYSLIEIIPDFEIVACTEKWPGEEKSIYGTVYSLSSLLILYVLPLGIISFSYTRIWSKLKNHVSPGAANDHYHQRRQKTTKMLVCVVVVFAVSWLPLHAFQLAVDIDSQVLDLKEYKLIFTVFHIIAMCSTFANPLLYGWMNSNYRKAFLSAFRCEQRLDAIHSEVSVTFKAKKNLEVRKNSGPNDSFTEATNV

[18] = molecular target: T1, Neuropeptide Y receptor type 2; assay: Agonist activity at human Y2R expressed in CHO cell membranes assessed as [35S]GTPgammaS binding after 120 mins by liquid scintillation method; assay type: functional
Mus musculus [19] = assay: Anorectic activity in lean mouse assessed as inhibition of food intake at 1000 nmol/kg through bolus subcutaneous administration relative to control; assay type: functional; details: sc
Mus musculus [20] = assay: Antiobesity activity in diet-induced obese C57BL/6J mouse assessed as inhibition of food intake at 1 mg/kg administered via subcutaneous osmotic pumps for 7 days measured on day 4 of dosing; assay type: functional, organism-based
Outline: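 DIO mice given peptides continuously by subcutaneous osmotic pump for 7 days (n = 6), with body weight and cumulative food intake tracked daily. Statistics versus vehicle by Student's t test or Aspin-Welch test.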

| Compound | MRT [1] [min] | MAT (Mus musculus [2]) [h] | concentration at 5 min [3] [nM] | AUC (Mus musculus [4]) [µM·h] | Vd [5] [L/kg] | CL (Mus musculus [6]) [mL/min/kg] | Cmax [7] [nM] | Tmax [8] [min] | AUC(0-t) at 24 h [9] [µM·h] | MRT [10] [min] | Activity (Mus musculus [11]) [%] | Activity (Mus musculus [12]) [%] | inhibition in vivo at 0.3 µmol/kg (Mus musculus [13]) [%] | inhibition in vivo at 1 mg/kg (Mus musculus [14]) [%] | inhibition in vivo at 0.3 mg/kg (Mus musculus [15]) [%] | bioavailability [16] [%] | IC50 [17] [nM] | EC50 [18] [nM] | inhibition in vivo at 1 µmol/kg (Mus musculus [19]) [%] | inhibition (Mus musculus [20]) |
| --- | --- | --- | --- | --- | --- | --- | --- | --- | --- | --- | --- | --- | --- | --- | --- | --- | --- | --- | --- | --- |
| CC(=O)N[C@@H](CO)C(=O)N1C[C@@H](O)C[C@@H]1C(=O)N[C@@H](CCCNC(=N)N)C(=O)N[C@@H](Cc1cnc[nH]1)C(=O)N[C@@H](CC1CCCCC1)C(=O)N[C@@H](CC1CCCCC1)C(=O)N[C@@H](CC(N)=O)C(=O)N[C@@H](CC(C)C)C(=O)NC(C)(C)C(=O)N[C@H](C(=O)N[C@@H](CCCNC(=N)N)C(=O)N[C@@H](CCC(N)=O)C(=O)N[C@@H](CCCNC(=N)N)C(=O)N[C@@H](CC1CCCCC1)C(N)=O)[C@@H](C)O [listing 1 of 2 here] | 10.8 | 0.14 | 935 | 0.18 | 0.533 | 49.47 | 98.1 | 10.2 | 0.0336 | 19.2 |  |  |  |  |  |  |  |  |  |  |
| CC(=O)N[C@@H](CO)C(=O)N1C[C@@H](O)C[C@@H]1C(=O)N[C@@H](CCCNC(=N)N)C(=O)N[C@@H](Cc1cnc[nH]1)C(=O)N[C@@H](CC1CCCCC1)C(=O)N[C@@H](CC1CCCCC1)C(=O)N[C@@H](CC(N)=O)C(=O)N[C@@H](CC(C)C)C(=O)NC(C)(C)C(=O)N[C@H](C(=O)N[C@@H](CCCNC(=N)N)C(=O)N[C@@H](CCC(N)=O)C(=O)N[C@@H](CCCNC(=N)N)C(=O)N[C@@H](CC1CCCCC1)C(N)=O)[C@@H](C)O [listing 2 of 2 here] |  |  |  |  |  |  |  |  |  |  | -10.2 | 7.4 | 23 | 79 | 47 |  |  |  |  |  |
| CC(C)C[C@H](NC(=O)[C@H](CC(N)=O)NC(=O)C(CC1CCCCC1)NC(=O)C(CC1CCCCC1)NC(=O)[C@H](Cc1cnc[nH]1)NC(=O)[C@H](CCCNC(=N)N)NC(=O)c1ccccc1)C(=O)NC(C)(C)C(=O)N[C@H](C(=O)N[C@@H](CCCNC(=N)N)C(=O)N[C@@H](CCC(N)=O)C(=O)N[C@@H](CCCNC(=N)N)C(=O)NC(CC1CCCCC1)C(N)=O)[C@@H](C)O (stereo partly specified) (Bz-RH[ξCha][ξCha]NL[Aib]TRQR[ξCha]-NH2) | 27 | 2.72 | 7550 | 3.56 | 0.073 | 2.7 | 75.6 | 15 | 0.209 | 190 | 0.4 |  |  |  |  | 5.9 | 7.4 | 2 | 20 |  |
| CC(=O)N[C@@H](CO)C(=O)N1C[C@@H](O)C[C@@H]1C(=O)N[C@@H](CCCNC(=N)N)C(=O)N[C@@H](Cc1cnc[nH]1)C(=O)NC(CC1CCCCC1)C(=O)NC(CC1CCCCC1)C(=O)N[C@@H](CC(N)=O)C(=O)N[C@@H](CC(C)C)C(=O)NC(C)(C)C(=O)N[C@H](C(=O)N[C@@H](CCCNC(=N)N)C(=O)N[C@@H](CCC(N)=O)C(=O)N[C@@H](CCCNC(=N)N)C(=O)NC(CC1CCCCC1)C(N)=O)[C@@H](C)O (stereo partly specified) |  |  |  |  |  |  |  |  |  |  |  |  |  |  |  |  |  |  |  | Active |
